Test results published in PubChem BioAssay.
Unmarked numbers belong to inactive results. Inconclusive results are not listed. Calls of active or inactive are those of the source.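 The calls were made as follows, unless noted: active = RAM network inhibition above 8.4% in each of two replicates, 3 SD over the compound average; inconclusive = above 8.4% inhibition in only one replicate; inactive = 8.4% inhibition or less in each replicate.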

Assays:
[1] = S. cerevisiae growth inhibition in permissive medium (OD615), pilot counter-assay for S. cerevisiae lifespan shortening project, permissive growth control (AID 705;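 active = growth inhibition above 25% in both replicates, a cutoff set 3 SD above the mean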); conditions: OD615, 24 h, at 10 µM, hits give high values
Method in brief: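 System – S. cerevisiae with engineered DeaD lifespan system · Buffer or medium – SC raffinose/galactose permissive medium · Schedule – cells pre-grown 4 h, then 24 h compound exposure, 30 °C humidified · Technique – culture turbidity as optical density at 615 nm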

[2] = S. cerevisiae growth inhibition in restrictive medium, OD615, pilot screen, restrictive growth control, yeast lifespan reduction project (AID 706;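 active = growth inhibition above a set limit, 3 SD over mean compound inhibition, in both replicates, cut at about 43% in these data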;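 also: modified DeaD lifespan yeast strain shifted to restrictive glucose medium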); conditions: OD615, 48 h, at 10 µM, hits give high values
Method in brief: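 Material: engineered S. cerevisiae DeaD strain / Medium: glucose-based CSMM-D restrictive medium / Compound: single dose of 10 µM compound final, 0.25% DMSO / Timing: 4 h pre-incubation, 48 h exposure at 30 °C / Technique: OD615 absorbance reading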

[3] = doxorubicin toxicity protection in MRP-1 cells – H69AR cells, CellTiter-Glo, duplicate, MRP-1 activator project, pilot screen (AID 807;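 active = viability increase at or above a cutoff of the median across tested compounds plus 3 SD, cut at about 8.5% in these data, passing the limit was not always enough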;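 also: compound pretreatment 18-22 h then 72 h combined with doxorubicin; 0% = doxorubicin alone and 100% = vehicle without doxorubicin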); conditions: H69AR viability with doxorubicin, CellTiter-Glo luminescence; at 10 µM; hits give high values
[4] = viability of HCT116 without oncogenic beta-catenin – human colon tumor cells, pilot screen (AID 823;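 active = cell viability at or below a set limit in both duplicate runs, the limit being the all-compound median minus 4 SD, cut at about 23% in these data, passing the limit was not always enough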;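 also: 0% = wells killed by 20 µM Hyamine and 100% = untreated DMSO cell wells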); conditions: HCT116 beta-catenin knockout viability, CellTiter-Glo, 60 h; at 10 µM; hits give low values
[5] = viability of PTEN-null HCT116 cells – cell-based, HCT116 clonal line, CellTiter-Glo, pilot screen (AID 824;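 active = viability at or below 27.92% in each of two runs, the all-compound median minus 4 SD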;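 also: 0% = 20 µM Hyamine control and 100% = vehicle cell control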); conditions: HCT116 PTEN-deleted viability, 60 h, at 10 µM, hits give low values
[6] = RAM pathway blockade in budding yeast – dse1pr::URA3 reporter, 5-FOA selection, pilot screen (AID 869;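 active = inhibition over a set limit, the all-compound mean plus 3 SD, in both replicate runs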;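 also: 0% = DMSO wells with no growth and 100% = 10 µM 1-NA-PP1 with full growth; RAM network block rescues cells from 5-FOA so hits raise OD615 growth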); conditions: S. cerevisiae dse1pr::URA3 5-FOA growth, OD615, 2 d; at 10 µM; hits give high values; strain carries analog-sensitive mutant Cbk1 kinase
[7] = RAM signaling pathway blockade in yeast – S. cerevisiae, Pdr1DBD-CYC8 efflux-inhibited sensitized strain, primary screen (AID 1298);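 also: 0% = DMSO untreated cells without growth and 100% = 10 µM 1-NA-PP1 full growth; higher means more yeast growth rescued from 5-FOA killing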; conditions: S. cerevisiae cbk1-as DSE1-URA3 strain, 5-FOA growth OD615, 2 d; at 50 µM; hits give high values

## Cn1ccnc1SCC(=O)Nc1cccc(C(F)(F)F)c1
[1]
  growth inhibition: 0.76%
[2]
  growth inhibition: 10.5%
[3]
  viability increase: -4.88%
[4]
  viability: 96.4%
[5]
  viability: 96.8%
[6]
  inhibition: 0.71%
[7]
  RAM network inhibition: 4.72%

## Cc1ccc(CC2S/C(=C(/C#N)C(=O)NCc3ccco3)N(c3ccccc3)C2=O)cc1 (stereo not given)
[1]
  growth inhibition: 1.42%
[2]
  growth inhibition: 2.41%
[3]
  viability increase: -7.76%
[4]
  viability: 45%
[5]
  viability: 60.6%
[6]
  inhibition: 0.44%
[7]
  RAM network inhibition: 1.64%

## CCOC(=O)CCc1c(C)c2c(C)nn(-c3ccccc3)c2[nH]c1=O
[1]
  growth inhibition: -2.26%
[2]
  growth inhibition: -0.33%
[3]
  viability increase: -1.19%
[4]
  viability: 99%
[5]
  viability: 95.9%
[6]
  inhibition: 1.65%
[7]
  RAM network inhibition: 1.84%

## CCOC(=O)C1=C(N)OC2=C(C(=O)CCC2)C1c1ccccc1OCC (stereo not given)
[1]
  growth inhibition: -3.85%
[2]
  growth inhibition: -4.66%
[3]
  viability increase: -0.08%
[4]
  viability: 100%
[5]
  viability: 103%
[6]
  inhibition: 1.05%
[7]
  RAM network inhibition: 8.68%

## Cc1ccccc1-n1nc(-c2ccc(N)cc2)cc1N
[1]
  growth inhibition: 3.39%
[2]
  growth inhibition: 2.1%
[3]
  viability increase: -2.52%
[4]
  viability: 101%
[5]
  viability: 94.7%
[6]
  inhibition: 0.8%
[7]
  RAM network inhibition: 2.8%

## O=C(NC1CCCc2ccccc21)C1CCN(C(=O)c2sccc2-n2cccc2)CC1 (stereo not given)
[1]
  growth inhibition: -5.99%
[2]
  growth inhibition: -8.89%
[3]
  viability increase: -4.24%
[4]
  viability: 84.7%
[5]
  viability: 78.7%
[6]
  inhibition: -0.305%
[7]
  RAM network inhibition: 4.28%

## c1ccc(Nc2nc(N3CCOCC3)nc(N3CCOCC3)n2)cc1
[1]
  growth inhibition: 5.75%
[2]
  growth inhibition: 6.58%
[3]
  viability increase: -6.19%
[4]
  viability: 67.9%
[5]
  viability: 67.2%
[6]
  inhibition: 0.65%
[7]
  RAM network inhibition: 1.44%

## CCOc1ccc(-n2c(SCC(=O)Nc3nccs3)nc3c(c2=O)SCC3)cc1
[1]
  growth inhibition: -7.92%
[2]
  growth inhibition: -5.48%
[3]
  viability increase: -0.41%
[4]
  viability: 104%
[5]
  viability: 98.3%
[6]
  inhibition: 3.15%
[7]
  RAM network inhibition: 4.65%

## CCCNc1nc2c(c(=O)n(C)c(=O)n2C)n1Cc1ccc(F)cc1
[1]
  growth inhibition: -3.24%
[2]
  growth inhibition: -4.52%
[3]
  viability increase: -1.45%
[4]
  viability: 78.8%
[5]
  viability: 79.1%
[6]
  inhibition: 0.88%
[7]
  RAM network inhibition: 3.07%

## COc1ccc(Cl)cc1C(=O)Nc1cc(=O)n(C)c(=O)n1C
[1]
  growth inhibition: -16.1%
[2]
  growth inhibition: -29.6%
[3]
  viability increase: -1.06%
[4]
  viability: 102%
[5]
  viability: 99.1%
[6]
  inhibition: 1.71%
[7]
  RAM network inhibition: 2.2%

## COc1ccc(C)cc1NC(=O)CSc1nnc(-c2ccc(OC)c(OC)c2)n1N
[1]
  growth inhibition: 3.19%
[2]
  growth inhibition: 14%
[3]
  viability increase: -1.57%
[4]
  viability: 102%
[5]
  viability: 98.9%
[6]
  inhibition: 0.235%
[7]
  RAM network inhibition: 7.82%

## CC(NS(C)(=O)=O)C(c1cccs1)N1CCN(Cc2ccccc2)CC1 (stereo not given)
[1]
  growth inhibition: -7.18%
[2]
  growth inhibition: 11.4%
[3]
  viability increase: -1.92%
[4]
  viability: 85.5%
[5]
  viability: 87.3%
[6]
  inhibition: 1.25%
[7]
  RAM network inhibition: 3.61%

## COCCN1C(=O)c2oc3ccccc3c(=O)c2C1c1ccc(C(=O)OC)cc1 (stereo not given)
[1]
  growth inhibition: -1.7%
[2]
  growth inhibition: 5.81%
[3]
  viability increase: -1.14%
[4]
  viability: 94.3%
[5]
  viability: 89.1%
[6]
  inhibition: 0.775%
[7]
  RAM network inhibition: 2.37%

## Cc1cccc(OCCOCCSc2ncccn2)c1
[1]
  growth inhibition: -8.47%
[2]
  growth inhibition: 8.79%
[3]
  viability increase: -1.63%
[4]
  viability: 97.9%
[5]
  viability: 94.8%
[6]
  inhibition: 0.99%
[7]
  RAM network inhibition: 6.33%

## O=C(c1ccccc1)C(Sc1ncn[nH]1)c1ccccc1 (stereo not given)
[1]
  growth inhibition: -8.75%
[2]
  growth inhibition: 0.305%
[3]
  viability increase: 5.4%
[4]
  viability: 92.5%
[5]
  viability: 85.7%
[6]
  inhibition: 1.1%
[7]
  RAM network inhibition: 2.92%

## CN1CCN(S(=O)(=O)c2ccc(-c3ccc(S(=O)(=O)N4CCN(C)CC4)cc3)cc2)CC1
[1]
  growth inhibition: -23.4%
[2]
  growth inhibition: -19.1%
[3]
  viability increase: 0.84%
[4]
  viability: 96.5%
[5]
  viability: 96.2%
[6]
  inhibition: 0.68%
[7]
  RAM network inhibition: 0.57%

## Cc1csc(NC(=O)CSc2nnc(Cn3c(=O)sc4ccccc43)n2-c2ccccc2)n1
[1]
  growth inhibition: 0.38%
[2]
  growth inhibition: 15.3%
[3]
  viability increase: -1.37%
[4]
  viability: 96%
[5]
  viability: 96.8%
[6]
  inhibition: 2.42%
[7]
  RAM network inhibition: 6.99%

## CC(=O)Nc1nnc(C)s1
[1]
  growth inhibition: -17%
[2]
  growth inhibition: -8.07%
[3]
  viability increase: -2.11%
[4]
  viability: 103%
[5]
  viability: 93.3%
[6]
  inhibition: 1.29%
[7]
  RAM network inhibition: 1.53%

## O=C(Cn1c(=O)n(-c2ccccc2)c(=O)n1CC(=O)N1CCCCC1)N1CCCCC1
[1]
  growth inhibition: -8.76%
[2]
  growth inhibition: -2.77%
[3]
  viability increase: -0.69%
[4]
  viability: 107%
[5]
  viability: 96.4%
[6]
  inhibition: 0.495%
[7]
  RAM network inhibition: 0.57%

## CCOC(=O)c1c(C)oc2cc(Br)c(O)c(Br)c12
[1]
  growth inhibition: -19%
[2]
  growth inhibition: -14.6%
[3]
  viability increase: -2.05%
[4]
  viability: 93.6%
[5]
  viability: 85.7%
[6]
  inhibition: 0.86%
[7]
  RAM network inhibition: 0.68%

## CCc1cccc(OCCCCNCCOC)c1
[1]
  growth inhibition: -2.16%
[2]
  growth inhibition: -11.6%
[3]
  viability increase: -0.86%
[4]
  viability: 89.1%
[5]
  viability: 99.3%
[6]
  inhibition: 2.08%
[7]
  RAM network inhibition: -0.32%

## CCOc1ccccc1CNC(=O)c1cc2occc2n1C
[1]
  growth inhibition: 1.53%
[2]
  growth inhibition: 5.16%
[3]
  viability increase: 1.21%
[4]
  viability: 95.2%
[5]
  viability: 87.4%
[6]
  inhibition: 1.74%
[7]
  RAM network inhibition: 3.98%

## COc1ccc(C2C(C(=O)N3CC(C)CC(C)C3)c3ccccc3C(=O)N2C)cc1 (stereo not given)
[1]
  growth inhibition: -10.8%
[2]
  growth inhibition: -4.94%
[3]
  viability increase: -1.09%
[4]
  viability: 96.7%
[5]
  viability: 93%
[6]
  inhibition: 0.305%
[7]
  RAM network inhibition: 0.47%

## CCOc1ccc(NC(=O)CN2C(=O)COc3ccc(Cl)cc32)cc1
[1]
  growth inhibition: -17%
[2]
  growth inhibition: -12.8%
[3]
  viability increase: 3.8%
[4]
  viability: 97.4%
[5]
  viability: 90.1%
[6]
  inhibition: 2.06%
[7]
  RAM network inhibition: 6.61%

## CN1CCN(c2ncnc3c2sc2nc(N4CCCC4)c4c(c23)CC(C)(C)OC4)CC1
[1]
  growth inhibition: -21.2%
[2]
  growth inhibition: -18.1%
[3]
  viability increase: -3.25%
[4]
  viability: 99.6%
[5]
  viability: 97.1%
[6]
  inhibition: 0.735%
[7]
  RAM network inhibition: -0.84%

## CCN(CC)CCN1C(=O)c2ccccc2NC1c1cccc(F)c1 (stereo not given)
[1]
  growth inhibition: -8.46%
[2]
  growth inhibition: 1.83%
[3]
  viability increase: -2.21%
[4]
  viability: 84.4%
[5]
  viability: 91.4%
[6]
  inhibition: 0.75%
[7]
  RAM network inhibition: 8.87%

## COC(=O)NCC(c1cccnc1)N1CCN(c2ccccc2)CC1 (stereo not given)
[1]
  growth inhibition: -3.09%
[2]
  growth inhibition: -0.34%
[3]
  viability increase: 0.41%
[4]
  viability: 91.3%
[5]
  viability: 96.8%
[6]
  inhibition: 0.355%
[7]
  RAM network inhibition: -1.35%

## CC1(C)CC(=O)C(C=Nc2ccccc2)=C(O)C1
[1]
  growth inhibition: -7.81%
[2]
  growth inhibition: 1.81%
[3]
  viability increase: -1.32%
[4]
  viability: 98.1%
[5]
  viability: 96.2%
[6]
  inhibition: 2.92%
[7]
  RAM network inhibition: 1.59%

## COc1ccc(OC)c(C2CC(=O)N3CN(c4cccc(Cl)c4C)CSC3=C2C#N)c1 (stereo not given)
[1]
  growth inhibition: 2.17%
[2]
  growth inhibition: 13.8%
[3]
  viability increase: -5.48%
[4]
  viability: 74%
[5]
  viability: 72.1%
[6]
  inhibition: 1.87%
[7]
  RAM network inhibition: 2.07%

## CN1C(=O)c2cccc(NC(=O)C3CCCCC3)c2C1=O
[1]
  growth inhibition: -7.12%
[2]
  growth inhibition: 6.03%
[3]
  viability increase: -1.21%
[4]
  viability: 107%
[5]
  viability: 93%
[6]
  inhibition: 0.445%
[7]
  RAM network inhibition: -0.16%

## COc1ccc(C(C(=O)NC2CCCC2)N2CCc3ccccc32)cc1 (stereo not given)
[1]
  growth inhibition: -12.6%
[2]
  growth inhibition: -11.4%
[3]
  viability increase: -3.02%
[4]
  viability: 92.8%
[5]
  viability: 87.9%
[6]
  inhibition: 1.26%
[7]
  RAM network inhibition: 1.52%

## CN(CC1CCCO1)S(=O)(=O)c1ccc(C(=O)Nc2nc(-c3ccccn3)cs2)cc1 (stereo not given)
[1]
  growth inhibition: -14.2%
[2]
  growth inhibition: -14.7%
[3]
  viability increase: -5.46%
[4]
  viability: 18.5% (active)
[5]
  viability: 23.1% (active)
[6]
  inhibition: 2.57%
[7]
  RAM network inhibition: 2.63%

## CC(=O)Nc1sc(C)c(C)c1CN1CCN(S(=O)(=O)c2ccccc2)CC1
[1]
  growth inhibition: -1.31%
[2]
  growth inhibition: -23.5%
[3]
  viability increase: -2.28%
[4]
  viability: 88.5%
[5]
  viability: 85%
[6]
  inhibition: -0.365%
[7]
  RAM network inhibition: 1.74%

## O=C(O)c1ccc(NS(=O)(=O)c2cccc3cccnc23)cc1
[1]
  growth inhibition: -2.47%
[2]
  growth inhibition: 7.28%
[3]
  viability increase: -0.56%
[4]
  viability: 102%
[5]
  viability: 94.1%
[6]
  inhibition: 2.25%
[7]
  RAM network inhibition: 1.04%

## O=C1C2CCCN2C(c2ccc(Br)cc2)N1c1ccc(F)cc1 (stereo not given)
[1]
  growth inhibition: -4.66%
[2]
  growth inhibition: -3.76%
[3]
  viability increase: -3.07%
[4]
  viability: 94.2%
[5]
  viability: 90%
[6]
  inhibition: 2.89%
[7]
  RAM network inhibition: 9.1%
